Measured values: ChEMBL document CHEMBL4373727, “Thienopyrimidinone Derivatives That Inhibit Bacterial tRNA (Guanine37-N1)-Methyltransferase (TrmD) by Restructuring the Active Site with a Tyrosine-Flipping Mechanism” (J Med Chem, 2019)
Values after ≈ are worked out from the molar mass of the structure shown. Active and inactive are the calls of the source. Unless noted, the calls are words filed in the database; no cut-off is given here.

Tests used:
[1] = system: Staphylococcus aureus; test: Antibacterial activity against methicillin-resistant Staphylococcus aureus ATCC 43300 at 100 uM incubated for 24 hrs; assay type: functional, organism-based
Method in brief: (§1)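 Single-concentration growth screen: 100 μM test compound with log-phase bacteria at about 5×10^5 cells/mL. Incubation 24 h at 37 °C. Growth read by OD600 and given as percent of untreated control. MRSA was grown in cation-adjusted Mueller–Hinton broth. M. smegmatis was grown in complete Middlebrook 7H9. Ampicillin and kanamycin served as positive controls.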

[2] = system: Mycobacterium tuberculosis; test: Antibacterial activity against Mycobacterium tuberculosis ATCC 27294 at 100 uM incubated for 7 days; assay type: functional, organism-based
[3] = system: Staphylococcus aureus; test: Antibacterial activity against methicillin-resistant Staphylococcus aureus ATCC 43300 incubated for 24 hrs by serial broth microdilution method; assay type: functional; details: ATCC 43300, 24 h
Method in brief: (§2)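 Growth read by OD600. MRSA in cation-adjusted Mueller–Hinton broth, M. smegmatis in complete 7H9. MIC50 and MIC90 are 50% and 90% growth inhibition versus drug-free controls. Two independent experiments, each in duplicate.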

[4] = system: Streptococcus pneumoniae; test: Antibacterial activity against Streptococcus pneumoniae ATCC 49619 incubated for 24 hrs by serial broth microdilution method; assay type: functional; details: ATCC 49619, 24 h
Method in brief: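 Cultured in MH medium plus 3% defibrinated sheep blood at 37 °C, 5% CO2. Log-phase inoculum ~5×10^5 cells/mL was exposed to serial compound dilutions for 24 h. MIC50/MIC90 are relative to drug-free controls. Two independent experiments in duplicate.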

[5] = system: Streptococcus pneumoniae; test: Bactericidal activity against Streptococcus pneumoniae ATCC 49619 assessed as reduction in CFU at 1 to 4 times MIC90 incubated for 24 hrs; assay type: functional; details: ATCC 49619, 24 h, read-out: MBC99.9
[6] = system: Acinetobacter baumannii; test: Bactericidal activity against Acinetobacter baumannii ATCC 17961 assessed as reduction in CFU at 1 to 4 times MIC90 incubated for 24 hrs; assay type: functional; details: ATCC 17961, 24 h, read-out: MBC99.9
[7] = system: Mycobacterium tuberculosis; test: Bactericidal activity against Mycobacterium tuberculosis H37Rv assessed as reduction in CFU at 1 to 4 times MIC90 incubated for 7 days; assay type: functional; details: 168 h, read-out: MBC99.9
Method in brief: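 Then plated on complete 7H10 agar for CFU. Inoculum plated at time zero. MBC99.9 is a 1000-fold CFU reduction versus the time-zero inoculum.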

[8] = system: Klebsiella pneumoniae; test: Bactericidal activity against Klebsiella pneumoniae ATCC 13883 assessed as reduction in CFU at 1 to 4 times MIC90 incubated for 24 hrs; assay type: functional, organism-based
[9] = system: Mycolicibacterium smegmatis; test: Antibacterial activity against Mycolicibacterium smegmatis MC2 155 at 100 uM incubated for 24 hrs; assay type: functional, organism-based; method in brief: as §1
[10] = system: Enterococcus faecalis; test: Antibacterial activity against Enterococcus faecalis ATCC 51299 incubated for 24 hrs by serial broth microdilution method; assay type: functional, organism-based
Method in brief: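 Broth microdilution in brain heart infusion broth, ~5×10^5 cells/mL log-phase inoculum, serial compound dilutions, 24 h at 37 °C, OD600 read-out. MIC50/MIC90 are the concentrations giving 50%/90% growth inhibition relative to drug-free controls. Two independent experiments in duplicate.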

[11] = system: Salmonella enteritidis; test: Bactericidal activity against Salmonella enteritidis ATCC 13076 assessed as reduction in CFU at 1 to 4 times MIC90 incubated for 24 hrs; assay type: functional
[12] = system: Enterococcus faecalis; test: Bactericidal activity against Enterococcus faecalis ATCC 51299 assessed as reduction in CFU at 1 to 4 times MIC90 incubated for 24 hrs; assay type: functional, organism-based
[13] = target: T1, tRNA (guanine-N(1)-)-methyltransferase (Pseudomonas aeruginosa (strain ATCC 15692 / DSM 22644 / CIP 104116 / JCM14847 / LMG 12228 / 1C / PRS 101 / PAO1), UniProt Q9HXQ1); test: Inhibition of Pseudomonas aeruginosa tRNA (guanine(37)-N1)-methyltransferase (Leu5 to Asp25 residues) expressed in Escherichia coli BL21 (DE3) Rosetta T1R cells assessed as reduction in S-adenosyl-L-homocysteine production preincubated for 15 mins followed by 1.5 uM of tRNALeu(CAG) substrate and SAM addition and measured after 45 mins by MTase-Glo assay
T1 sequence (Q9HXQ1 whole entry): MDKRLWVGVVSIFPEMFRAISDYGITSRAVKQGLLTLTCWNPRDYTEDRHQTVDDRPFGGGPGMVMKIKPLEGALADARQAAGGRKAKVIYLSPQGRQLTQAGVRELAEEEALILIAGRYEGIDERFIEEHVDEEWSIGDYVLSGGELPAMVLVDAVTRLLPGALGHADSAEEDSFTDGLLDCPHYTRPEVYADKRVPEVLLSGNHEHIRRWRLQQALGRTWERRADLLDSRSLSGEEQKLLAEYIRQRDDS
Method in brief: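 MTase-Glo luminescence assay. 8 nM TrmD preincubated 15 min at ambient temperature with serially diluted inhibitor (0–500 μM) in 50 mM Tris-HCl pH 8.0, 80 mM NaCl, 1 mM MgCl2, 0.5 mM DTT, 0.01% Triton X-100. Reaction with 2 μM SAM and tRNALeu(CAG), 45 min at 37 °C. Detection 30 min in the dark, SAH read against a standard curve. IC50 by nonlinear regression. Two independent experiments in duplicate.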

[14] = system: Pseudomonas aeruginosa; test: Bactericidal activity against Pseudomonas aeruginosa PA14 assessed as reduction in CFU at 1 to 4 times MIC90 incubated for 24 hrs; assay type: functional, organism-based
[15] = system: Escherichia coli; test: Bactericidal activity against Escherichia coli BW25113 assessed as reduction in CFU at 1 to 4 times MIC90 incubated for 24 hrs; assay type: functional, organism-based
[16] = system: Escherichia coli; test: Antibacterial activity against Escherichia coli BW25113 incubated for 24 hrs by serial broth microdilution method; assay type: functional, organism-based
Method in brief: (§3)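 Log-phase cultures from four colonies grown overnight at 37 °C, inoculated at ~5×10^5 cells/mL in cation-adjusted Mueller–Hinton broth with serially diluted compound. Grown 24 h at 37 °C, then OD600 read. MIC50/MIC90 are the concentrations giving 50%/90% growth inhibition relative to drug-free controls. Two independent experiments in duplicate.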

[17] = system: Pseudomonas aeruginosa; test: Antibacterial activity against Pseudomonas aeruginosa PA14 incubated for 24 hrs by serial broth microdilution method; assay type: functional, organism-based; method in brief: as §3
[18] = system: Acinetobacter baumannii; test: Antibacterial activity against Acinetobacter baumannii ATCC 17961 incubated for 24 hrs by serial broth microdilution method; assay type: functional; details: ATCC 17961, 24 h; method in brief: as §3
[19] = system: Mycolicibacterium smegmatis; test: Antibacterial activity against Mycolicibacterium smegmatis MC2 155 incubated for 24 hrs by serial broth microdilution method; assay type: functional; details: MC2 155, 24 h; method in brief: as §2
[20] = system: Salmonella enteritidis; test: Antibacterial activity against Salmonella enteritidis ATCC 13076 incubated for 24 hrs by serial broth microdilution method; assay type: functional; method in brief: as §3
[21] = system: Streptococcus pneumoniae; test: Antibacterial activity against Streptococcus pneumoniae ATCC 49619 at 100 uM incubated for 24 hrs; assay type: functional, organism-based
Method in brief: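 Single 100 μM screen in MH medium with 3% defibrinated sheep blood at 37 °C under 5% CO2, ~5×10^5 cells/mL, 24 h.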

[22] = system: Klebsiella pneumoniae; test: Antibacterial activity against Klebsiella pneumoniae ATCC 13883 incubated for 24 hrs by serial broth microdilution method; assay type: functional, organism-based; method in brief: as §3
[23] = system: Mycolicibacterium smegmatis; test: Bactericidal activity against Mycolicibacterium smegmatis MC2 155 assessed as reduction in CFU at 1 to 4 times MIC90 incubated for 24 hrs; assay type: functional; details: MC2 155, 24 h, read-out: MBC99.9
[24] = system: Enterococcus faecalis; test: Antibacterial activity against Enterococcus faecalis ATCC 51299 at 100 uM incubated for 24 hrs; assay type: functional, organism-based
Method in brief: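 Single-concentration screen in brain heart infusion broth. Log-phase cells at ~5×10^5 cells/mL were grown with 100 μM compound for 24 h at 37 °C. Growth was read as OD600 and expressed as a percentage of untreated wells. DMSO and blank controls were included.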

[25] = system: Staphylococcus aureus; test: Bactericidal activity against methicillin-resistant Staphylococcus aureus ATCC 43300 assessed as reduction in CFU at 1 to 4 times MIC90 incubated for 24 hrs; assay type: functional; details: ATCC 43300, 24 h, read-out: MBC99.9
[26] = system: Erythrocyte; test: Hemolytic activity in human RBC at 100 uM measured after 1 hr; assay type: ADME, cell-based
Method in brief: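 Fresh human RBCs were PBS-washed and resuspended to OD600 24, then mixed 1:1 by volume with compound serially diluted in PBS. Incubated 1 h at 37 °C without shaking and centrifuged at 1000g for 15 min. Triton X-100 served as positive control. Run in triplicate.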

[27] = system: Mycobacterium tuberculosis; test: Antibacterial activity against Mycobacterium tuberculosis ATCC 27294 incubated for 7 days by broth dilution method; assay type: functional; details: ATCC 27294, 168 h
Method in brief: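 M. tuberculosis ATCC 27294 in complete 7H9 with 0.05% Tween 80, 0.5% glycerol and 10% ADC. Mid-log cells adjusted to OD600 0.1 and added 1:1 to 2-fold serial compound dilutions (highest 100 μM). Incubated 7 d at 37 °C with shaking at 80 rpm, then OD600 read. Isoniazid positive control. MIC50/MIC90 versus drug-free controls. Biological duplicates.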

[28] = Salmonella enterica subsp. enterica serovar Enteritidis
[29] = Salmonella enterica, ATCC 13076, 24 h

SMILES	Activity [1]	Activity [2]	MIC50 [3]	MIC90 [3]	MIC50 [4]	MIC90 [4]	MBC [5]	MBC [6]	MBC99.9 [8]	Activity [9]	MIC50 [10]	MIC90 [10]	MBC99.9 [12]	IC50 [13]	MBC99.9 [14]	MBC99.9 [15]	MIC50 [16]	MIC90 [16]	MIC50 [17]	MIC90 [17]	further results
CCCCCCCCCCNCc1ccc(CNC(=O)c2csc3nc[nH]c(=O)c23)cc1	Active	Active	6 µM (≈ 2.73 µg/mL)	8.5 µM (≈ 3.86 µg/mL)	34 µM (≈ 15.5 µg/mL)	56 µM (≈ 25.5 µg/mL)	> 100 µM	> 100 µM	inactive	Active	inactive	inactive	inactive	25 nM	inactive	inactive	inactive	inactive	inactive	inactive	MBC [7]: 75 µM (≈ 34.1 µg/mL); MBC99.9 [11, 28]: inactive; MIC50 [18]: > 100 µM; MIC90 [18]: > 100 µM; MIC50 [19]: 13 µM (≈ 5.91 µg/mL); MIC90 [19]: 18 µM (≈ 8.18 µg/mL); MIC50 [20, 28]: inactive; MIC90 [20, 28]: inactive; Activity [21]: Active; MIC50 [22]: inactive; MIC90 [22]: inactive; MBC [23]: 36 µM (≈ 16.4 µg/mL); Activity [24]: Active; MBC [25]: 34 µM (≈ 15.5 µg/mL); Activity [26]: Non-Toxic; MIC50 [27]: 22 µM (≈ 10 µg/mL); MIC90 [27]: 43 µM (≈ 19.5 µg/mL)
CCCCCCCCCCCCNCc1ccc(CNC(=O)c2csc3nc[nH]c(=O)c23)cc1	Active	Active	5 µM (≈ 2.41 µg/mL)	8.5 µM (≈ 4.1 µg/mL)	62 µM (≈ 29.9 µg/mL)	74 µM (≈ 35.7 µg/mL)	> 100 µM	> 100 µM	inactive	Active	inactive	inactive	inactive	380 nM	inactive	inactive	inactive	inactive	inactive	inactive	MBC ([11]; Salmonella enterica, ATCC 13076, 24 h, read-out: MBC99.9): > 100 µM; MIC50 [18]: 75 µM (≈ 36.2 µg/mL); MIC90 [18]: 99 µM (≈ 47.8 µg/mL); MIC50 [19]: 17 µM (≈ 8.21 µg/mL); MIC90 [19]: 23 µM (≈ 11.1 µg/mL); MIC50 [20, 29]: > 100 µM; MIC90 [20, 29]: > 100 µM; Activity [21]: Active; MIC50 [22]: inactive; MIC90 [22]: inactive; MBC [23]: 69 µM (≈ 33.3 µg/mL); Activity [24]: Active; MBC [25]: 34 µM (≈ 16.4 µg/mL); MIC50 [27]: 44 µM (≈ 21.2 µg/mL); MIC90 [27]: 88 µM (≈ 42.5 µg/mL)
